According to ChEMBL document CHEMBL1121584, “Soft drugs. 3. A new class of anticholinergic agents” (J Med Chem, 1980):

Tests used:
Cavia porcellus [1] = organism: Cavia porcellus; test: Anticholinergic activity was measured by the guinea pig ileum test; NA means no activity found at the doses used; type: functional
Summary of the method: (§1)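 Guinea pig whole ileum strips in McEwan's solution, gassed with O2/CO2 95:5, 37 °C organ bath, 1 g tension. Cumulative acetylcholine concentration-response curves were run to constancy, then repeated after 15–20 min equilibration with increasing antagonist concentrations. Mean curves gave dose ratios, from which competitive antagonism and pA2 were derived.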

[2] = Cholinergic potency was expressed in terms of relative activity vs acetylcholine; NA means no activity found at the doses used.; type: functional
Cavia porcellus [3] = organism: Cavia porcellus; test: Anticholinergic activity was measured by the guinea pig ileum test.; type: functional; settings: Cavia porcellus, Ileum; read-out: pA2 (converted); summary of the method: as §1
Cavia porcellus [4] = organism: Cavia porcellus; test: Antihistamine activity was measured by the guinea pig ileum test.; type: functional; settings: Cavia porcellus, Ileum; read-out: pA2 (converted)
Summary of the method: (§2)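 Guinea pig ileum strips, McEwan's solution, Carbogen, 37 °C, 1 g tension. Cumulative histamine concentration-response curves were recorded before and after 15–20 min equilibration with rising antagonist concentrations. pA2 came from dose ratios of mean curves.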

Sus scrofa [5] = organism: Sus scrofa; test: Half life period was measured at 37 degree C in […] from d[acid]/dt.; type: ADME; settings: pig, in vitro; in the assay text read “esterase” for “plasma”
Summary of the method: (§3)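 Hog liver carboxylesterase (EC 3.1.1.1), 2.4 units, with substrate at 5.6×10^-3 mol L-1 in 0.5 M potassium phosphate pH 7.4 containing gentisate internal standard, 37 °C. Rate was taken from acid formation.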

[6] = Half life period was measured at 37 degree C in dog plasma from d[quant]/dt.; type: ADME, Canis lupus familiaris
Summary of the method: (§4)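 Fresh dog blood was centrifuged and the upper layer filtered through 0.8 and 0.2 µm membranes. 2 mL plasma samples with gentisic acid internal standard were incubated. 5 µL aliquots taken at intervals were assayed against acid standard curves in methanol. Rates came from acid appearance or quaternary salt loss.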

Sus scrofa [7] = organism: Sus scrofa; test: The hydrolytic kinetics expressed as Kobs was measured in […] at 37 degree C; type: ADME; settings: pig; summary of the method: as §3
Canis familiaris = organism: Canis familiaris; test: The hydrolytic kinetics expressed as Kobs was measured in dog plasma at 37 degree C; type: ADME, Canis lupus familiaris; summary of the method: as §4
[8] = Half life period was measured at 7.4 pH from d[quant]/dt.; type: ADME; settings: pH 7.4
Summary of the method: (§5)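 Chemical hydrolysis in 0.5 M potassium phosphate, pH 7.4, 37 °C. Rate was followed by appearance of the acid product or loss of the quaternary salt. Where salt contained amine hydrochloride, initial concentration was taken from final acid after complete hydrolysis. Half-life was estimated from both where resolved.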

[9] = Half life period was measured at 7.4 pH from d[acid]/dt.; type: ADME; settings: pH 7.4; summary of the method: as §5
[10] = Cholinergic potency was expressed in terms of relative activity vs acetylcholine.; type: functional
Cavia porcellus [11] = organism: Cavia porcellus; test: Anticholinergic activity was measured by the guinea pig ileum test; c = NA means no activity found at the doses used.; type: functional; summary of the method: as §1
Felis catus [12] = organism: Felis catus; test: acetylcholine antagonist effect of compound on cat blood pressure at concentration 5.7*10e-8 in 3 min; type: functional
Summary of the method: (§6)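 Adult cats under ip α-chloralose (80 mg/kg) plus pentobarbitone (6 mg/kg), bilaterally vagotomized and artificially respired. Carotid blood pressure was recorded. An iv acetylcholine dose giving 70–80% of maximal vasodepressor response was used. After iv test drug, acetylcholine responses were checked at 1 min and then every 2–3 min and expressed as % of control. Doses were given in mol/kg, escalating after recovery.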

Felis catus [13] = organism: Felis catus; test: acetylcholine antagonist effect of compound on cat blood pressure at concentration 5.7*10e-7 in 3 min; type: functional; summary of the method: as §6
Felis catus [14] = organism: Felis catus; test: acetylcholine antagonist effect of compound on cat blood pressure at concentration 5.7*10e-7 in 18 min; type: functional; summary of the method: as §6
Felis catus [15] = test: acetylcholine antagonist effect of compound on cat blood pressure at concentration 5.7*10e-8 mol/kg in 1 min; type: functional; summary of the method: as §6
Felis catus [16] = organism: Felis catus; test: acetylcholine antagonist effect of compound on cat blood pressure at concentration 5.7*10e-7 in 6 min; type: functional; summary of the method: as §6
Felis catus [17] = organism: Felis catus; test: acetylcholine antagonist effect of compound on cat blood pressure at concentration 5.7*10e-7 in 31 min; type: functional; summary of the method: as §6
[18] = The hydrolytic kinetics expressed as Kobs was measured at 7.4 pH at 37 degree C; type: ADME; settings: pH 7.4; summary of the method: as §5
Felis catus [19] = organism: Felis catus; test: acetylcholine antagonist effect of compound on cat blood pressure at concentration 5.7*10e-7 in 37 min; type: functional; summary of the method: as §6
Cavia porcellus [20] = organism: Cavia porcellus; test: Anticholinergic activity was measured by the guinea pig ileum test; type: functional; settings: read-out: pA2 (converted); summary of the method: as §1
Felis catus [21] = organism: Felis catus; test: acetylcholine antagonist effect of compound on cat blood pressure at concentration 5.7*10e-7 in 27 min; type: functional; summary of the method: as §6
Felis catus [22] = organism: Felis catus; test: acetylcholine antagonist effect of compound on cat blood pressure at concentration 5.7*10e-7 in 1 min; type: functional; summary of the method: as §6
Felis catus [23] = organism: Felis catus; test: acetylcholine antagonist effect of compound on cat blood pressure at concentration 5.7*10e-7 in 12 min; type: functional; summary of the method: as §6
Felis catus [24] = organism: Felis catus; test: acetylcholine antagonist effect of compound on cat blood pressure at concentration 5.7*10e-8 in 7 min; type: functional
Summary of the method: (§7)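 Adult cats anesthetized ip with α-chloralose (80 mg/kg) plus sodium pentobarbitone (6 mg/kg), bilaterally vagotomized, artificially respired. Carotid arterial pressure recorded. Drugs given iv via brachial vein. Acetylcholine dose giving 70-80% of maximal vasodepressor response used throughout. Test drug injected, acetylcholine response checked 1 min later, then every ~2-3 min. Value is % of control vasodepressor response to acetylcholine.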

Felis catus [25] = organism: Felis catus; test: acetylcholine antagonist effect of compound on cat blood pressure at concentration 5.7*10e-8 in 9 min; type: functional; summary of the method: as §7
Felis catus [26] = organism: Felis catus; test: acetylcholine antagonist effect of compound on cat blood pressure at concentration 5.7*10e-8 in 5 min; type: functional; summary of the method: as §7
Felis catus [27] = organism: Felis catus; test: acetylcholine antagonist effect of compound on cat blood pressure at concentration 5.7*10e-7 in 15 min; type: functional; summary of the method: as §6
Felis catus [28] = organism: Felis catus; test: acetylcholine antagonist effect of compound on cat blood pressure at concentration 5.7*10e-7 in 22 min; type: functional; summary of the method: as §6
Cavia porcellus [29] = organism: Cavia porcellus; test: Antihistamine activity was measured by the guinea pig ileum test; c = NA means no activity found at the doses used.; type: functional; summary of the method: as §2

C[N+]1(C2OC(=O)c3ccccc32)CCCC1 (stereo not given)
pA2 (Cavia porcellus [1]): No activity | Activity [2]: No activity

CC1CCC[N+]1(C)COC(=O)C(c1ccccc1)C1CCCC1 (stereo not given)
Kb (Cavia porcellus [3]): 0.501 nM | Kb (Cavia porcellus [4]): 12.6 nM

Cn1cc[n+](COC(=O)C(c2ccccc2)C2CCCC2)c1 (stereo not given)
Kb (Cavia porcellus [3]): 15.8 nM | Kb (Cavia porcellus [4]): 501 nM

CCC(C(=O)OC[N+](CC)(CC)CC)c1ccccc1.[Cl-] (stereo not given)
T1/2 (Sus scrofa [5]): 2.1 h | Kb (Cavia porcellus [3]): 251 nM | half-life [6]: 1.4 h | K obs (Sus scrofa [7]): 0.00542 min⁻¹ | K obs (Canis familiaris): 0.00815 min⁻¹ | half-life [8]: 2.5 h | half-life [9]: 2.6 h | Kb (Cavia porcellus [4]): 316 nM

CCC(C)C(=O)OC[N+]12CCC(CC1)CC2 (stereo not given)
Activity [10]: 1 | pA2 (Cavia porcellus [11]): No activity

CCC(C(=O)OC[n+]1ccn(C)c1)c1ccccc1.[Cl-] (stereo not given)
Kb (Cavia porcellus [3]): 1260 nM | half-life [8]: 6 h | half-life [9]: 5.7 h | Kb (Cavia porcellus [4]): 1260 nM

CC[N+](CC)(COC(=O)C(C)(C)C)CC(=O)Nc1c(C)cccc1C
Activity [10]: 1 | pA2 (Cavia porcellus [11]): No activity

CC[N+](CC)(CC)COC(=O)C(c1ccccc1)C1CCCC1 (stereo not given)
Kb (Cavia porcellus [3]): 3.16 nM | Kb (Cavia porcellus [4]): 50.1 nM

CC[N+](CC)(CC)COC(=O)C(c1ccccc1)C1CCCC1.[Cl-] (stereo not given)
Response (Felis catus [12]): 18% | Response (Felis catus [13]): 0% | Response (Felis catus [14]): 55% | Response (Felis catus [15]): 0% | Response (Felis catus [16]): 0% | Response (Felis catus [17]): 95% | K obs [18]: 0.000361 min⁻¹ | Response (Felis catus [19]): 100% | Kb (Cavia porcellus [20]): 7.94 nM | Response (Felis catus [21]): 73% | Response (Felis catus [22]): 0% | Response (Felis catus [23]): 18% | Response (Felis catus [24]): 82% | Response (Felis catus [25]): 100% | Response (Felis catus [26]): 55% | Response (Felis catus [27]): 36% | half-life [9]: 32 h | Response (Felis catus [28]): 65%

C[N+]1(COC(=O)Cc2ccccc2)CCOCC1.[Cl-]
half-life [6]: 4 h | K obs (Canis familiaris): 1.73 min⁻¹ | half-life [9]: 8 h

CC[N+](CC)(CC)COC(C)=O
pA2 (Cavia porcellus [11]): No activity

CCC(C)C(=O)OC[N+]12CCC(CC1)C(OC(C)=O)C2 (stereo not given)
Activity [10]: 1 | pA2 (Cavia porcellus [11]): No activity

CC[N+](CC)(CC)COC(=O)C1(c2ccccc2)CCCC1
Kb (Cavia porcellus [3]): 79.4 nM | pA2 (Cavia porcellus [29]): No activity
